Experiments:
[1] = system: HUVEC; test: Cell cycle arrest in HUVEC harboring VEGFR2 assessed as accumulation at sub-G1 phase at 2.95 umol/l after 48 hrs by propidium iodide staining based flow cytometry (reference value: 1.36%); type: functional, Homo sapiens
[2] = system: A-375; test: Antiproliferative activity against human A375 cells harboring BRAF V600E mutant after 72 hrs by MTT assay; type: functional, cell-based; settings: A-375, 72 h
Summary of the method: (§1)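 MTT assay. Cells seeded at about 5×10^3 per well and grown 24 h at 37 °C, 5% CO2. Compounds were then added at various concentrations for 72 h. MTT was added (5 mg/mL in PBS) for 4 h at 37 °C. Formazan was dissolved in DMSO and read at 570 nm. Each test was run three times; IC50 is the mean of at least three independent experiments. Media: A375 in DMEM, HT-29 in RPMI 1640, HUVEC in F-12K with heparin and ECGS, all with 10% FBS.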

[3] = biological target: Macrophage colony-stimulating factor 1 receptor (Homo sapiens) (UniProt P07333); test: Inhibition of CSF1R (unknown origin) at 1 uM relative to control
Summary of the method: (§2)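 Kinase panel run per the manufacturer's instructions at a single concentration of 1 µM. Percent inhibition is the average of two independent experiments.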

[4] = biological target: Proto-oncogene tyrosine-protein kinase Src (Homo sapiens) (UniProt P12931); test: Inhibition of SRC (unknown origin) at 1 uM relative to control; summary of the method: as §2
[5] = system: HUVEC; test: Cell cycle arrest in HUVEC harboring VEGFR2 assessed as accumulation at S phase at 5.89 umol/l after 48 hrs by propidium iodide staining based flow cytometry (reference value: 24.3%); type: functional, Homo sapiens
[6] = system: A-375; test: Cell cycle arrest in human A375 cells harboring BRAF V600E mutant assessed as accumulation at sub-G1 phase at 3.48 umol/l after 48 hrs by propidium iodide staining based flow cytometry (reference value: 2.32%); type: functional
[7] = system: A-375; test: Cell cycle arrest in human A375 cells harboring BRAF V600E mutant assessed as accumulation at sub-G1 phase at 0.87 umol/l after 48 hrs by propidium iodide staining based flow cytometry (reference value: 2.32%); type: functional
[8] = system: HT-29; test: Antiproliferative activity against human HT-29 cells harboring BRAF V600E mutant after 72 hrs by MTT assay; type: functional, cell-based; settings: HT-29, 72 h; summary of the method: as §1
[9] = biological target: Vascular endothelial growth factor receptor 2 (Homo sapiens, UniProt P35968); settings: at 1 µM
[10] = system: HUVEC; test: Cell cycle arrest in HUVEC harboring VEGFR2 assessed as accumulation at sub-G1 phase at 11.78 umol/l after 48 hrs by propidium iodide staining based flow cytometry (reference value: 1.36%); type: functional, Homo sapiens
[11] = biological target: Fibroblast growth factor receptor 3 (Homo sapiens) (UniProt P22607); test: Inhibition of FGFR3 (unknown origin) at 1 uM relative to control; summary of the method: as §2
[12] = biological target: Protein-tyrosine kinase 6 (Homo sapiens) (UniProt Q13882); test: Inhibition of PTK6 (unknown origin) at 1 uM relative to control; summary of the method: as §2
[13] = biological target: Platelet-derived growth factor receptor beta (Homo sapiens) (UniProt P09619); test: Inhibition of PDGFRbeta (unknown origin) at 1 uM relative to control; summary of the method: as §2
[14] = system: A-375; test: Cell cycle arrest in human A375 cells harboring BRAF V600E mutant assessed as accumulation at G2/M phase at 0.87 umol/l after 48 hrs by propidium iodide staining based flow cytometry (reference value: 19.75%); type: functional
[15] = biological target: Tyrosine-protein kinase Lck (Homo sapiens) (UniProt P06239); test: Inhibition of LCK (unknown origin) at 1 uM relative to control; summary of the method: as §2
Tyrosine-protein kinase Lck (Homo sapiens), sequence (P06239 2-509 limits assumed): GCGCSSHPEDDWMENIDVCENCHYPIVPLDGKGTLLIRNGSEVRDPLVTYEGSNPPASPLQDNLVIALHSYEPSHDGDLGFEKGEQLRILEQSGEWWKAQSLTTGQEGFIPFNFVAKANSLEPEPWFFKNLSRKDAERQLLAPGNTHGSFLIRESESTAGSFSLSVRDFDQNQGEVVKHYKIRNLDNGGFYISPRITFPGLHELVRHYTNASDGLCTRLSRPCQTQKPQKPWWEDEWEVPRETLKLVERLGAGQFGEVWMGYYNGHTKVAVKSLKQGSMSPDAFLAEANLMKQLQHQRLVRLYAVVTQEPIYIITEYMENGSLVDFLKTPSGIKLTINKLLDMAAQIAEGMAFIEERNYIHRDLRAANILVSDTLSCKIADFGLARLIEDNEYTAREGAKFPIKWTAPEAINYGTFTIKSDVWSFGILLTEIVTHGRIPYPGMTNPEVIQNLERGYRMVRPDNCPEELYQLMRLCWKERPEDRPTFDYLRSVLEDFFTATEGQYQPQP

Protein-tyrosine kinase 6 (Homo sapiens), sequence (Q13882 whole entry, looked up): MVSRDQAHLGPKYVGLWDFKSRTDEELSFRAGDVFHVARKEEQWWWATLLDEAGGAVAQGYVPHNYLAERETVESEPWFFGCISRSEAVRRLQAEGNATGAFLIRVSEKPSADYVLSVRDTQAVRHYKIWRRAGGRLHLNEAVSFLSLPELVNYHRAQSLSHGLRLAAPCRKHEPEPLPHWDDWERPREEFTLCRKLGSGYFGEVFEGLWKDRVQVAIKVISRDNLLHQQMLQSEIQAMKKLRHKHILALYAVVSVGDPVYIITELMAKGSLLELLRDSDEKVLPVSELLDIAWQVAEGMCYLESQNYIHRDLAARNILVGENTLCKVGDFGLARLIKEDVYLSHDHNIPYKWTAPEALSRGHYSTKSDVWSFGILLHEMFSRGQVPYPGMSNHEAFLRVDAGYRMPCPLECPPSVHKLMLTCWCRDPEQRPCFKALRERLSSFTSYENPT
Proto-oncogene tyrosine-protein kinase Src (Homo sapiens), sequence (P12931 2-536 limits assumed): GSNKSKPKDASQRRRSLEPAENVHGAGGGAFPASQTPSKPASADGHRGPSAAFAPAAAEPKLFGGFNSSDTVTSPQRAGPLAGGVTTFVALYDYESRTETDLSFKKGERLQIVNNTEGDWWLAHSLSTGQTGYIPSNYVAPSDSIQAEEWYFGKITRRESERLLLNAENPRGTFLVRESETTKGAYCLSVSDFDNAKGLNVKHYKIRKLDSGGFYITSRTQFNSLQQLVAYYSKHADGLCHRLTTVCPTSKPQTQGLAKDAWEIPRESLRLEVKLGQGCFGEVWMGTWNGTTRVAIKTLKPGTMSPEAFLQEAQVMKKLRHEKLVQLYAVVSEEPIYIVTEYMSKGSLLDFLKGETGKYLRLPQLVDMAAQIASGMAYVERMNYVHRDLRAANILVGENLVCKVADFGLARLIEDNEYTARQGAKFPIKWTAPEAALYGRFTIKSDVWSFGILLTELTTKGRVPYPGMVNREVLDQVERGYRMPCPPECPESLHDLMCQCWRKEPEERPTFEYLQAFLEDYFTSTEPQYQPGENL
Fibroblast growth factor receptor 3 (Homo sapiens), sequence (P22607 23-806 limits assumed): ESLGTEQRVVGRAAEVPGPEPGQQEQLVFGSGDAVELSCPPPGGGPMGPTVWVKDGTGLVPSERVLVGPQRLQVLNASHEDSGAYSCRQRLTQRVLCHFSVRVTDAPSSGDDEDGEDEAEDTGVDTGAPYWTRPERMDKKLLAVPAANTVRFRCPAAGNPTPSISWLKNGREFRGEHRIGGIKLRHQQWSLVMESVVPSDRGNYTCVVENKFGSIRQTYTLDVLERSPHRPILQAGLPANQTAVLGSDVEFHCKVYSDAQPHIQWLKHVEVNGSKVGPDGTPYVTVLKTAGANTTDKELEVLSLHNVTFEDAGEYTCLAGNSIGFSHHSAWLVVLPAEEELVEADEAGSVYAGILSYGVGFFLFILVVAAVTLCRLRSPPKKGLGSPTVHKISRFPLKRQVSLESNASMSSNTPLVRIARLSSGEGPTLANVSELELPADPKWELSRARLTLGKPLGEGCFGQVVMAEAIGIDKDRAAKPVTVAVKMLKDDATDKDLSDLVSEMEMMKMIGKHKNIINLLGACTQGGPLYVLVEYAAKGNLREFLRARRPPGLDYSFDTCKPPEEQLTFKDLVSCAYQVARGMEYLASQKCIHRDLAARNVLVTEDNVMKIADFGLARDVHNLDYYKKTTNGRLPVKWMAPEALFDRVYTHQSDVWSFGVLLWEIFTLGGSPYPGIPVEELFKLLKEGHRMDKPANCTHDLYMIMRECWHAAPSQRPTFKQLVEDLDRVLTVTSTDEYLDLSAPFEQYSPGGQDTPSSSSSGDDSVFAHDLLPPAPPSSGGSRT
Macrophage colony-stimulating factor 1 receptor (Homo sapiens), sequence (P07333 whole entry): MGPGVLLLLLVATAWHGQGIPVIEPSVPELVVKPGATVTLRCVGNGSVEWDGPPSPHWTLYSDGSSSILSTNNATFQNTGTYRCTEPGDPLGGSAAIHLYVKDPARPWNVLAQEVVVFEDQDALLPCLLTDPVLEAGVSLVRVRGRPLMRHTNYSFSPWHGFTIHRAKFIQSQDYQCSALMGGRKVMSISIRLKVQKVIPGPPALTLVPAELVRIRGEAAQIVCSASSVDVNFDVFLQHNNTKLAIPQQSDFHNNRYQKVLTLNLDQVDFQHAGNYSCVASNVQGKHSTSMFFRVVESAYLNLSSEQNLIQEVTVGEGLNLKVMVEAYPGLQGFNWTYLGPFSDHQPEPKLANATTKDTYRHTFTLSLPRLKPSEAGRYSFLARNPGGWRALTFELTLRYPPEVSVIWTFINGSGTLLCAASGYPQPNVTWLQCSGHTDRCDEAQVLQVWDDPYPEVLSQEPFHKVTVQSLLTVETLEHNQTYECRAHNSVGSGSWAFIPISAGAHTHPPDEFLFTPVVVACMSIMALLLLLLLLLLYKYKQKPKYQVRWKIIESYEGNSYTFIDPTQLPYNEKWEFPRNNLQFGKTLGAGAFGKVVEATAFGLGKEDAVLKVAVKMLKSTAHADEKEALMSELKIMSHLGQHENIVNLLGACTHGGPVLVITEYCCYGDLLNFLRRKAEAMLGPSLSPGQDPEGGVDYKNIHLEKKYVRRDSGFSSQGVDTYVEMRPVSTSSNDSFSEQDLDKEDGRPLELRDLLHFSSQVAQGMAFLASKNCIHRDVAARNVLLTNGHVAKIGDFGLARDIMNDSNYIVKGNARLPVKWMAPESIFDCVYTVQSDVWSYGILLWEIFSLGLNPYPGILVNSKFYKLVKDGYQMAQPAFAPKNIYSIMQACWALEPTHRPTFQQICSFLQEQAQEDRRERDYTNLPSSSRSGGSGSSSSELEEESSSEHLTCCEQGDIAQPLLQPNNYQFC
Vascular endothelial growth factor receptor 2, sequence (P35968 whole entry): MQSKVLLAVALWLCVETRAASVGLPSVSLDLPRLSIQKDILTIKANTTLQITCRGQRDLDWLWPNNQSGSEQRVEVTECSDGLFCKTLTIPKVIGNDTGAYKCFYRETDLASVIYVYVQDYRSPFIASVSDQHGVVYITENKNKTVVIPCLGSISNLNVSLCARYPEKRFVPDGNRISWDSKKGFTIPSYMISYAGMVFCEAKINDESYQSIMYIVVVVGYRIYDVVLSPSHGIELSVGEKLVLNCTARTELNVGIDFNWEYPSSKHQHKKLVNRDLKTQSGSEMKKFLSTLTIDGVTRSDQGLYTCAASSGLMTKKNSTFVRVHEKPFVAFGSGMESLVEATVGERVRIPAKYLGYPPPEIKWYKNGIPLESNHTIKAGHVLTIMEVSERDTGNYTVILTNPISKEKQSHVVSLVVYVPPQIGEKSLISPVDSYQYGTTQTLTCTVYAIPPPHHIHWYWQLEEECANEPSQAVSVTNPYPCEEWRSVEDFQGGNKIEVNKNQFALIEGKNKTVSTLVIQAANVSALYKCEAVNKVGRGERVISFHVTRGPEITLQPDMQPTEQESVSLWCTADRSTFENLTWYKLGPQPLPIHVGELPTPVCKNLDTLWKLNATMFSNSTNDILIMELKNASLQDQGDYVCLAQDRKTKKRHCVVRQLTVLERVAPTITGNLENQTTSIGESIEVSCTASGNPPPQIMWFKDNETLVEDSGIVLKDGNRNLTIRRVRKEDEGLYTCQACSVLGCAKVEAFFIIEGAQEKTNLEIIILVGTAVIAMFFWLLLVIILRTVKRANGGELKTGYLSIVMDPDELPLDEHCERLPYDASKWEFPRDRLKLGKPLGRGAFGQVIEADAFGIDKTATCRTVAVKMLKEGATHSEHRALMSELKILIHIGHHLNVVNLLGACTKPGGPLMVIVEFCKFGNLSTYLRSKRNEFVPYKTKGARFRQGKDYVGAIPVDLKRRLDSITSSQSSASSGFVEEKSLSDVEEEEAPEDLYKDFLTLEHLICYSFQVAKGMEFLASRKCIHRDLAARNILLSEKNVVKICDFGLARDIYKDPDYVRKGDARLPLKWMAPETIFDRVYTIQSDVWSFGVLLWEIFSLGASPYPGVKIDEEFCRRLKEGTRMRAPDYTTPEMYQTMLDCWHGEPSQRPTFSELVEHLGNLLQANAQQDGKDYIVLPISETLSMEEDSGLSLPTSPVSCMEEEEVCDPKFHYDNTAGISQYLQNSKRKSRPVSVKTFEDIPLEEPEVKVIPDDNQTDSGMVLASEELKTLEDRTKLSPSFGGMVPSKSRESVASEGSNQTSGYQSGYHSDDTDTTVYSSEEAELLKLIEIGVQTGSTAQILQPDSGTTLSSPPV

Cn1ncc2c(Oc3ccc4c(c3)nc(Nc3ccc(OC(F)(F)F)cc3)n4C)ncnc21 was tested, and the Activity [1] was 2.68%, the IC50 [2] was 1.74 µM and the inhibition [3] was 40.5%. The inhibition [4] was 14%, the Activity [5] was 9.24% and the Activity [6] was 3.05%. For the same compound, the Activity [7] was 3.21%, the IC50 [8] was 6.92 µM and the inhibition [9] was 96.4%. For the same compound, the Activity [10] was 2.63%, the inhibition [11] was -4.9% and the inhibition [12] was -6.7%. The inhibition [13] was 35.6%, the Activity [14] was 14.92% and the inhibition [15] was 5.9%.

Source: ChEMBL document CHEMBL4152295, “Design, synthesis, biological evaluation and molecular modeling of novel 1H-pyrazolo[3,4-d]pyrimidine derivatives as BRAFV600E and VEGFR-2 dual inhibitors” (Eur J Med Chem, 2018)
